Assay results published in ChEMBL document CHEMBL4257574, “Structure-guided design and synthesis of isoflavone analogs of GW4064 with potent lipid accumulation inhibitory activities” (Bioorg Med Chem Lett, 2018).
Calls of active or inactive are those of the source. The rule behind the calls is not given here.

Experiments:
[1] = system: 3T3-L1; test: Cytotoxicity against mouse 3T3L1 cells assessed as effect on cell viability at 10 uM after 48 hrs by MTT assay; type: cell-based; details: 3t3-l1, 48 h
Summary of the method: (§1)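 3T3-L1 preadipocytes incubated 48 h with 5, 10, 20 or 40 μM compound; viability read by MTT assay against 0.1% DMSO-treated control cells. Mean ± SD of three independent experiments.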

[2] = system: 3T3-L1; test: Reduction in lipid accumulation in mouse 3T3L1 cells at 10 uM by Oil Red O staining-based absorbance method relative to control; type: functional
Summary of the method: (§2)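 3T3-L1 preadipocytes differentiated to mature adipocytes, then treated with compound (screen at 10 μM; concentration series 10, 20, 40, 80 μM). Lipid stained with Oil Red O, dye extracted and absorbance read at 492 nm; microscopic images also taken. Compared with vehicle; mean ± SD of two independent experiments.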

[3] = target: T1, Bile acid receptor (Homo sapiens) (UniProt Q96RI1); test: Transactivation of FXR (unknown origin) at 10 uM by cell-based dual luciferase reporter gene assay
T1 sequence (whole entry): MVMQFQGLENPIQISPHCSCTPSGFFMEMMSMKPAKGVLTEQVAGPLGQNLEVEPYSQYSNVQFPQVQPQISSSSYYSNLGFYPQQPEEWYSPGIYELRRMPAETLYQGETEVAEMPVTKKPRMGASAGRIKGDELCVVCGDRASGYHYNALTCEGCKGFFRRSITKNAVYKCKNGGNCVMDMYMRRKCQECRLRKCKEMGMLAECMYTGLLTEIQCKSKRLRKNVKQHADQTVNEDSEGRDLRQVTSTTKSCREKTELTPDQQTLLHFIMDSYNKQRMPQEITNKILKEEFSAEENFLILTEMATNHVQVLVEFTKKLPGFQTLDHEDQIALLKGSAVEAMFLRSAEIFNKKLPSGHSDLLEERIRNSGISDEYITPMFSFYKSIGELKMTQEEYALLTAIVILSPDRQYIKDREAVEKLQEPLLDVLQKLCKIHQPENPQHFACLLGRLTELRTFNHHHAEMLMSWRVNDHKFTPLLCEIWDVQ
Summary of the method: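 Cell-based FXR transactivation measured with a dual-luciferase reporter system; cells exposed to 10 μM compound. Mean ± SEM, n = 3.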

[4] = system: 3T3-L1; test: Cytotoxicity against mouse 3T3L1 cells assessed as reduction in cell viability at 40 uM after 48 hrs by MTT assay; type: cell-based; details: 3t3-l1, 48 h; summary of the method: as §1
[5] = system: 3T3-L1; test: Reduction in lipid accumulation in mouse 3T3L1 cells at 80 uM by Oil Red O staining-based absorbance method relative to control; type: functional; set-up: scale not given: the % may be the effect or the level left; summary of the method: as §2
[6] = system: 3T3-L1; test: Reduction in lipid accumulation in mouse 3T3L1 cells by Oil Red O staining-based absorbance method; type: functional, cell-based; summary of the method: as §2
[7] = system: 3T3-L1; test: Reduction in lipid accumulation in mouse 3T3L1 cells at 10 to 80 uM by Oil Red O staining-based microscopic analysis; type: functional, cell-based; summary of the method: as §2
[8] = system: HepG2; test: Up-regulation of FXR mRNA expression in human HepG2 cells at 10 uM by RT-PCR analysis; type: functional, cell-based
Summary of the method: (§3)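 HepG2 cells exposed to test agent at 10 μM; mRNA of FXR and FXR-regulated genes SHP, BSEP and SREBP-1c quantified by real-time PCR relative to vehicle. Mean ± SEM, n = 3.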

[9] = target: T1, Bile acid receptor (Homo sapiens); test: Agonist activity against FXR in human HepG2 cells assessed as up-regulation of SHP mRNA expression at 10 uM by RT-PCR analysis; type: cell-based; summary of the method: as §3
[10] = target: T1, Bile acid receptor (Homo sapiens); test: Agonist activity against FXR in human HepG2 cells assessed as up-regulation of BSEP mRNA expression at 10 uM by RT-PCR analysis; type: cell-based; summary of the method: as §3
[11] = target: T1, Bile acid receptor (Homo sapiens); test: Agonist activity against FXR in human HepG2 cells assessed as down regulation of SREBP-1c mRNA expression at 10 uM by RT-PCR analysis; type: cell-based; summary of the method: as §3
[12] = Hepatotoxicity in human HepG2 cells assessed as reduction in cell viability at 80 uM; type: toxicity, cell-based; details: hepg2, 80 µM
[13] = system: HepG2; test: Induction of cell proliferation in human HepG2 cells at <20 uM; type: functional, cell-based
[14] = system: 3T3-L1; test: Increase in cell viability of mouse 3T3L1 cells at 5 uM after 48 hrs by MTT assay; type: functional, cell-based; summary of the method: as §1

SMILES | Activity [1] | Activity [2] | Activity [4] | further results
CC(C)c1onc(-c2c(Cl)cccc2Cl)c1COc1ccc(/C=C/c2cccc(C(=O)O)c2)c(Cl)c1 | Non-Toxic | Active |  | Activity [3]: Active
CCNC(=O)c1ccc(-c2coc3cc(OCc4c(-c5c(Cl)cccc5Cl)noc4C(C)C)ccc3c2=O)cc1 | Non-Toxic | Active | Non-Toxic | 
CC(C)c1onc(-c2c(Cl)cccc2Cl)c1COc1ccc2c(=O)c(-c3ccc(C(=O)N(C)C)cc3)coc2c1 | Non-Toxic | Active | Non-Toxic | Activity [5]: >50%; Activity [6]: Dose-dependent effect; Activity [7]: Active; Activity [3]: Active; Activity [8]: Active; Activity [9]: Active; Activity [10]: Active; Activity [11]: Active; Activity [12]: Non-Toxic; Activity [13]: Active
CC(C)c1onc(-c2c(Cl)cccc2Cl)c1COc1ccc2c(=O)c(-c3ccc([N+](=O)[O-])cc3)coc2c1 | Non-Toxic | Active | Non-Toxic | 
CCOC(=O)COc1ccc(-c2coc3cc(OCc4c(-c5c(Cl)cccc5Cl)noc4C(C)C)ccc3c2=O)cc1 | Non-Toxic | Active | Non-Toxic | 
COC(=O)c1ccc(-c2coc3cc(OCc4c(-c5c(Cl)cccc5Cl)noc4C(C)C)ccc3c2=O)cc1 | Non-Toxic | Active | Non-Toxic | 
CNC(=O)c1ccc(-c2coc3cc(OCc4c(-c5c(Cl)cccc5Cl)noc4C(C)C)ccc3c2=O)cc1 | Non-Toxic | Active | Non-Toxic | 
CC(C)c1onc(-c2c(Cl)cccc2Cl)c1COc1ccc2c(=O)c(-c3ccc(F)cc3)coc2c1 | Non-Toxic |  | Non-Toxic | 
CC(C)c1onc(-c2c(Cl)cccc2Cl)c1COc1ccc2c(=O)c(-c3ccc(C(=O)O)cc3)coc2c1 | Non-Toxic | Active | Non-Toxic | 
CC(C)c1onc(-c2c(Cl)cccc2Cl)c1COc1ccc2c(=O)c(-c3ccc(OCC(=O)O)cc3)coc2c1 | Non-Toxic | Active | Non-Toxic | 
CC(C)c1onc(-c2c(Cl)cccc2Cl)c1COc1ccc2c(=O)c(-c3ccc(C(=O)NC4CC4)cc3)coc2c1 | Non-Toxic | Active | Non-Toxic | Activity [14]: Active
COc1ccc(-c2coc3cc(OCc4c(-c5c(Cl)cccc5Cl)noc4C(C)C)ccc3c2=O)cc1 | Non-Toxic | Active | Non-Toxic | 
CC(C)c1onc(-c2c(Cl)cccc2Cl)c1COc1ccc2c(=O)c(-c3ccc(O)cc3)coc2c1 | Non-Toxic | Active | Toxic | 
